From ChEMBL document CHEMBL1759993, “Synthesis and SAR of novel benzoxaboroles as a new class of β-lactamase inhibitors” (Bioorg Med Chem Lett, 2011)
The source made the active and inactive calls. No cut-off for these calls is given here.

Assays:
[1] = Inhibition of beta-lactamase TEM1 using nitrocefin as substrate after 30 mins by spectrophotometric analysis
Method in brief: (§1)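 Substrate level differed between class A and class C enzymes. Fraction inhibited was taken as the rate with inhibitor over the rate without. IC50 was read from log[inhibitor] dose–response curves.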

[2] = Inhibition of beta-lactamase CTX-M9a using nitrocefin as substrate after 30 mins by spectrophotometric analysis; method in brief: as §1
Beta-lactamase = Beta-lactamase (Enterobacter cloacae, UniProt P05364); experiment: Inhibition of Enterobacter cloacae P99 beta-lactamase AmpC P99 using nitrocefin as substrate after 30 mins by spectrophotometric analysis; method in brief: as §1
[3] = Inhibition of beta-lactamase CMY-2 using nitrocefin as substrate after 30 mins by spectrophotometric analysis; method in brief: as §1
[4] = biological target: Beta-lactamase (Enterobacter cloacae) (UniProt P05364); experiment: Inhibition of Enterobacter cloacae P99 beta-lactamase AmpC P99 assessed as potentiation of ceftazidime-mediated antibacterial activity at 8 ug/ml
[5] = Inhibition of beta-lactamase CMY-2 expressed in Escherichia coli SYN2549 assessed as potentiation of ceftazidime-mediated antibacterial activity at 8 ug/ml

Sequence of Beta-lactamase (P05364 whole entry): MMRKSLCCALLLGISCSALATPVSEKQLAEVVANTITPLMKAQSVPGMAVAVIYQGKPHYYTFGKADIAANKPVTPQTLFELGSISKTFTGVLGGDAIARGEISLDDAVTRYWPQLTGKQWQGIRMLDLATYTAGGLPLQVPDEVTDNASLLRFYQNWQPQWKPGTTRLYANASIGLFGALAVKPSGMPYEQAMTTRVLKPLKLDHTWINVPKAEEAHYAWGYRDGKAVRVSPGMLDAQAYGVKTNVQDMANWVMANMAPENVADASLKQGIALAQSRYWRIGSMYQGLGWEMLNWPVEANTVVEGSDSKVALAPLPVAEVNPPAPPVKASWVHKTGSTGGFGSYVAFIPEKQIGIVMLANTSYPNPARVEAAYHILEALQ
Sequence of Beta-lactamase (Enterobacter cloacae) (P05364 21-381 limits assumed): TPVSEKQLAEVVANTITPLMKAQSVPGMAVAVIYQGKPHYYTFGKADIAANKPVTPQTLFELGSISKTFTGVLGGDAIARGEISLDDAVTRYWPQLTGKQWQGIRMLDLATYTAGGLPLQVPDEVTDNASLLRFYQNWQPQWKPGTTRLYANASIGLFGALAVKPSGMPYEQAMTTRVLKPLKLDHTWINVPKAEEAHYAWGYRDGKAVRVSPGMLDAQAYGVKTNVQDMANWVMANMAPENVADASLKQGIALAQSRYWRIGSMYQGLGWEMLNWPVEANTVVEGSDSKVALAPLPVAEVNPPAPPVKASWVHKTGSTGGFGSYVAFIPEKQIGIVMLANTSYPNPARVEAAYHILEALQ

SMILES: [O-][S+](c1ccccc1)c1ccc2c(c1)B(O)OC2 (stereo unspecified)
- Ki [1]: 4.87 µM
- Ki [2]: > 32 µM
- Ki (Beta-lactamase): 58 µM
- Ki [3]: 59.3 µM

SMILES: O=C(O)c1cnc(Oc2ccc3c(c2)B(O)OC3)nc1
- Ki [1]: 14.7 µM
- Ki [2]: > 32 µM
- Ki (Beta-lactamase): 0.08 µM
- Ki [3]: 0.07 µM

SMILES: O=C(O)c1cnc(Oc2ccc3c(c2)B(O)OC3)cn1
- Ki [1]: 20.4 µM
- Activity [4]: Active
- Ki [2]: > 32 µM
- Ki (Beta-lactamase): 0.02 µM
- Activity [5]: Active

SMILES: OB1OCc2ccc(Oc3cccc(O)c3)cc21
- Ki [2]: 0.816 µM
- Ki [3]: 3.12 µM

SMILES: NCc1cccc(Oc2ccc3c(c2)B(O)OC3)c1
- Ki (Beta-lactamase): 3.33 µM

SMILES: O=S(=O)(c1ccccc1)c1ccc2c(c1)B(O)OC2
- Ki [1]: 11.2 µM
- Ki [2]: > 32 µM
- Ki (Beta-lactamase): 63.2 µM
- Ki [3]: 108 µM

SMILES: OB1OCc2ccc(Cc3ccccc3)cc21
- Ki [1]: > 37 µM
- Ki [2]: > 32 µM
- Ki (Beta-lactamase): 19.8 µM
- Ki [3]: 25.6 µM

SMILES: CN(C)Cc1cccc(Oc2ccc3c(c2)B(O)OC3)c1
- Ki (Beta-lactamase): 7.72 µM

SMILES: OB1OCc2ccc(Sc3ccccc3)cc21
- Ki [1]: 1.76 µM
- Ki [2]: > 32 µM
- Ki (Beta-lactamase): 9.09 µM
- Ki [3]: 12.7 µM

SMILES: NCc1ccc(Oc2ccc3c(c2)B(O)OC3)cc1
- Ki (Beta-lactamase): 13.3 µM

SMILES: COc1cccc(Oc2ccc3c(c2)B(O)OC3)c1
- Ki [1]: 1.4 µM
- Ki [2]: 1.1 µM
- Ki (Beta-lactamase): 1.35 µM
- Ki [3]: 2.65 µM

SMILES: O=C(c1ccccc1)c1ccc2c(c1)B(O)OC2
- Ki [1]: 10.6 µM
- Ki [2]: > 32 µM
- Ki (Beta-lactamase): 28.5 µM
- Ki [3]: 46.9 µM

SMILES: OB1OCc2ccc(Nc3ccccc3)cc21
- Ki [1]: > 37 µM
- Ki [2]: > 32 µM
- Ki (Beta-lactamase): 4.73 µM
- Ki [3]: 13.8 µM

SMILES: OB1OCc2ccc(Oc3ccccc3)cc21
- Ki [1]: 1.02 µM
- Ki [2]: 1.89 µM
- Ki (Beta-lactamase): 0.71 µM
- Ki [3]: 1.51 µM

SMILES: CCOC(=O)c1ccc(Oc2ccc3c(c2)B(O)OC3)cc1
- Ki [1]: 3.11 µM
- Ki [2]: > 32 µM
- Ki (Beta-lactamase): 5.55 µM

SMILES: O=C(O)c1ccc(Oc2ccc3c(c2)B(O)OC3)cc1
- Ki (Beta-lactamase): 0.02 µM

SMILES: O=C(ONc1ccccc1)c1ccc2c(c1)B(O)OC2
- Ki [1]: > 37 µM
- Ki [2]: > 32 µM
- Ki (Beta-lactamase): 16 µM
- Ki [3]: 13.8 µM

SMILES: O=C(O)c1cccc(Oc2ccc3c(c2)B(O)OC3)c1
- Ki (Beta-lactamase): 1.44 µM

SMILES: OCc1cccc(Oc2ccc3c(c2)B(O)OC3)c1
- Ki [1]: 1.36 µM
- Ki [2]: 1.92 µM
- Ki (Beta-lactamase): 8.4 µM
- Ki [3]: 8.43 µM

SMILES: Nc1ccc(Oc2ccc3c(c2)B(O)OC3)cc1
- Ki (Beta-lactamase): 8.73 µM

SMILES: COc1ccc(Oc2ccc3c(c2)B(O)OC3)cc1
- Ki [1]: 4.34 µM
- Ki [2]: 14.1 µM
- Ki (Beta-lactamase): 6 µM
- Ki [3]: > 46 µM

SMILES: OB1OCc2ccc(C(O)c3ccccc3)cc21 (stereo unspecified)
- Ki [1]: > 37 µM
- Ki [2]: > 32 µM
- Ki (Beta-lactamase): 7.28 µM
- Ki [3]: 8.42 µM

SMILES: CN(C)Cc1ccc(Oc2ccc3c(c2)B(O)OC3)cc1
- Ki (Beta-lactamase): 40.6 µM

SMILES: OB1OCc2ccc(Oc3cccc(OCc4ccccc4)c3)cc21
- Ki [1]: 1.08 µM
- Ki [2]: 8.75 µM
- Ki (Beta-lactamase): 2.27 µM
- Ki [3]: 74.5 µM

SMILES: O=C(Nc1ccc2c(c1)B(O)OC2)c1ccccc1
- Ki [1]: > 37 µM
- Ki [2]: > 32 µM
- Ki (Beta-lactamase): 46.6 µM
- Ki [3]: > 138 µM

SMILES: Nc1cccc(Oc2ccc3c(c2)B(O)OC3)c1
- Ki [1]: 1.01 µM
- Ki [2]: 0.69 µM
- Ki (Beta-lactamase): 2.75 µM
- Ki [3]: 6.09 µM
